Columns and labels:
Escherichia coli [1] = experiment: Antibacterial activity against Escherichia coli harboring ampicillin-resistance gene encoding plasmid at 250 ug/ml after 24 hrs by disc diffusion assay; assay type: functional; conditions: read-out: DIZ
In short: (§1)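 Disc diffusion used an E. coli strain carrying a plasmid that encodes an ampicillin-resistance gene. Inhibition zone diameters were recorded and compared against the corresponding solvent controls.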

Candida albicans [2] = experiment: Antifungal activity against Candida albicans in yeast extract-peptone-glucose medium at 374 ug/ml after 48 hrs by disc diffusion assay in presence of 0.01% of sodium dodecylsulphate; assay type: functional; conditions: read-out: DIZ
In short: (§2)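 Disc diffusion on YEPD agar containing a cell-wall-disrupting agent (SDS, Congo red or calcofluor white) and spread with a set number of C. albicans cells. Compound and reference solvent spotted on 0.5 cm discs. Incubated at 30 °C, then inhibition zone diameter measured against solvent.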

Candida albicans [3] = experiment: Antifungal activity against Candida albicans in yeast extract-peptone-glucose medium at 374 ug/ml after 48 hrs by disc diffusion assay in presence of rhodamine 6G
Candida albicans [4] = experiment: Antifungal activity against Candida albicans in yeast extract-peptone-glucose medium at 374 ug/ml after 48 hrs by disc diffusion assay in presence of 150 ug/ml of congo red; assay type: functional; in short: as §2
Candida albicans [5] = experiment: Antifungal activity against Candida albicans in yeast extract-peptone-glucose medium at 428 ug/ml after 48 hrs by disc diffusion assay in presence of 150 ug/ml of congo red; assay type: functional; in short: as §2
Candida albicans [6] = experiment: Antifungal activity against Candida albicans in yeast extract-peptone-glucose medium at 428 ug/ml after 48 hrs by disc diffusion assay; assay type: functional; conditions: read-out: DIZ
In short: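 Solid-phase assay on YEPD agar spread with a set number of C. albicans cells. Compound solution and reference solvent spotted onto 0.5 cm discs. Plates incubated at 30 °C, and inhibition zone diameter measured against solvent control.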

Candida albicans [7] = experiment: Antifungal activity against Candida albicans in synthetic dextrose minimal medium after 48 hrs by ELISA based serial dilution method
Escherichia coli [8] = experiment: Antibacterial activity against Escherichia coli harboring ampicillin-resistance gene encoding plasmid at 428 ug/ml after 24 hrs by disc diffusion assay; assay type: functional; conditions: read-out: DIZ; in short: as §1
Candida albicans [9] = experiment: Antifungal activity against Candida albicans in yeast extract-peptone-glucose medium at 428 ug/ml after 48 hrs by disc diffusion assay in presence of rhodamine 6G
Candida albicans [10] = experiment: Antifungal activity against Candida albicans in yeast extract-peptone-glucose medium at 428 ug/ml after 48 hrs by disc diffusion assay in presence of 100 ug/ml of calcofluor white; assay type: functional; in short: as §2
Candida albicans [11] = experiment: Antifungal activity against Candida albicans in yeast extract-peptone-glucose medium at 428 ug/ml after 48 hrs by disc diffusion assay in presence of 0.01% of sodium dodecylsulphate; assay type: functional; conditions: read-out: DIZ; in short: as §2
Candida albicans [12] = experiment: Antifungal activity against Candida albicans in yeast extract-peptone-glucose medium at 375 ug/ml after 48 hrs by disc diffusion assay in presence of 150 ug/ml of congo red; assay type: functional
In short: (§3)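 C. albicans cells at a set number were spread on YEPD agar, either plain or containing the cell-wall disruptant named in the line (SDS, Congo red or calcofluor white). Compound solution, or the reference solvent as control, was spotted onto 0.5 cm discs placed on the lawn. Plates were incubated at 30 °C and the inhibition zone diameter was measured.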

Candida albicans [13] = experiment: Antifungal activity against Candida albicans in yeast extract-peptone-glucose medium at 375 ug/ml after 48 hrs by disc diffusion assay; assay type: functional; conditions: read-out: DIZ; in short: as §3
Candida albicans [14] = experiment: Antifungal activity against Candida albicans in yeast extract-peptone-glucose medium at 375 ug/ml after 48 hrs by disc diffusion assay in presence of 0.01% of sodium dodecylsulphate; assay type: functional; conditions: read-out: DIZ; in short: as §3
Candida albicans [15] = experiment: Antifungal activity against Candida albicans in yeast extract-peptone-glucose medium at 375 ug/ml after 48 hrs by disc diffusion assay in presence of 100 ug/ml of calcofluor white; assay type: functional; in short: as §3
Escherichia coli [16] = experiment: Antibacterial activity against Escherichia coli harboring ampicillin-resistance gene encoding plasmid at 500 ug/ml after 24 hrs by disc diffusion assay; assay type: functional; conditions: read-out: DIZ; in short: as §1
Candida albicans [17] = experiment: Antifungal activity against Candida albicans in yeast extract-peptone-glucose medium at 375 ug/ml after 48 hrs by disc diffusion assay in presence of rhodamine 6G
Candida albicans [18] = experiment: Antifungal activity against Candida albicans in yeast extract-peptone-glucose medium at 250 ug/ml after 48 hrs by disc diffusion assay in presence of 150 ug/ml of congo red; assay type: functional; in short: as §3
Candida albicans [19] = experiment: Antifungal activity against Candida albicans in yeast extract-peptone-glucose medium at 250 ug/ml after 48 hrs by disc diffusion assay in presence of rhodamine 6G
Candida albicans [20] = experiment: Antifungal activity against Candida albicans in yeast extract-peptone-glucose medium at 250 ug/ml after 48 hrs by disc diffusion assay in presence of 100 ug/ml of calcofluor white; assay type: functional; in short: as §3
Candida albicans [21] = experiment: Antifungal activity against Candida albicans in yeast extract-peptone-glucose medium at 250 ug/ml after 48 hrs by disc diffusion assay in presence of 0.01% of sodium dodecylsulphate; assay type: functional; conditions: read-out: DIZ; in short: as §3
Candida albicans [22] = experiment: Antifungal activity against Candida albicans in yeast extract-peptone-glucose medium at 250 ug/ml after 48 hrs by disc diffusion assay; assay type: functional; conditions: read-out: DIZ; in short: as §3
Candida albicans [23] = experiment: Antifungal activity against Candida albicans in yeast extract-peptone-glucose medium at 150 ug/ml after 48 hrs by disc diffusion assay in presence of 150 ug/ml of congo red; assay type: functional; conditions: read-out: DIZ; in short: as §3
Candida albicans [24] = experiment: Antifungal activity against Candida albicans in yeast extract-peptone-glucose medium at 150 ug/ml after 48 hrs by disc diffusion assay in presence of 100 ug/ml of calcofluor white; assay type: functional; in short: as §3
Escherichia coli [25] = experiment: Antibacterial activity against Escherichia coli harboring ampicillin-resistance gene encoding plasmid at 300 ug/ml after 24 hrs by disc diffusion assay; assay type: functional; conditions: read-out: DIZ; in short: as §1
Candida albicans [26] = experiment: Antifungal activity against Candida albicans in yeast extract-peptone-glucose medium at 150 ug/ml after 48 hrs by disc diffusion assay; assay type: functional; conditions: read-out: DIZ; in short: as §3
Candida albicans [27] = experiment: Antifungal activity against Candida albicans in yeast extract-peptone-glucose medium at 150 ug/ml after 48 hrs by disc diffusion assay in presence of 0.01% of sodium dodecylsulphate; assay type: functional; conditions: read-out: DIZ; in short: as §3

Q: Which zone of inhibition at 250 µg/mL (Escherichia coli [1]) does the source give for `O=C(C(=O)N1CCCCC1)c1cn(CCCn2cc(C(=O)C(=O)N3CCCCC3)c3ccccc32)c2ccccc12` here?
A: 9.5 mm

Q: And the zone of inhibition at 374 µg/mL (Candida albicans [2])?
A: 7.5 mm

Q: And the “diameter of the inhibition zone (DIZ)” value (Candida albicans [3])?
A: 6.5 mm

Q: And the “diameter of the inhibition zone (DIZ)” value (Candida albicans [4])?
A: 6.5 mm

Q: For `O=C(C(=O)N1CCCC1)c1cn(CCCn2cc(C(=O)C(=O)N3CCCC3)c3ccccc32)c2ccccc12`, which “diameter of the inhibition zone (DIZ)” value (Candida albicans [5]) is on record?
A: 5.5 mm

Q: What about the zone of inhibition at 428 µg/mL (Candida albicans [6]) of the same compound?
A: 7.5 mm

Q: And the IC50 (Candida albicans [7])?
A: 465 µM

Q: And the zone of inhibition at 428 µg/mL (Escherichia coli [8])?
A: 8 mm

Q: And the “diameter of the inhibition zone (DIZ)” value (Candida albicans [9])?
A: 6.5 mm

Q: And the “diameter of the inhibition zone (DIZ)” value (Candida albicans [10])?
A: 6.5 mm

Q: What about the zone of inhibition at 428 µg/mL (Candida albicans [11]) of the same compound?
A: 6.5 mm

Q: `O=C(C(=O)N1CCOCC1)c1cn(CCCn2cc(C(=O)C(=O)N3CCOCC3)c3ccccc32)c2ccccc12` was tested. Which “diameter of the inhibition zone (DIZ)” value (Candida albicans [12]) did it give?
A: 8 mm

Q: And the zone of inhibition at 375 µg/mL (Candida albicans [13])?
A: 7 mm

Q: And the zone of inhibition at 375 µg/mL (Candida albicans [14])?
A: 8.5 mm

Q: And the “diameter of the inhibition zone (DIZ)” value (Candida albicans [15])?
A: 6.5 mm

Q: And the zone of inhibition at 500 µg/mL (Escherichia coli [16])?
A: 6 mm

Q: What about the “diameter of the inhibition zone (DIZ)” value (Candida albicans [17]) of the same compound?
A: 7.5 mm

Q: For `O=C(NCc1ccccc1)C(=O)c1cn(CCCn2cc(C(=O)C(=O)NCc3ccccc3)c3ccccc32)c2ccccc12`, which “diameter of the inhibition zone (DIZ)” value (Candida albicans [18]) is on record?
A: 8 mm

Q: What about the “diameter of the inhibition zone (DIZ)” value (Candida albicans [19]) of the same compound?
A: 7 mm

Q: And the “diameter of the inhibition zone (DIZ)” value (Candida albicans [20])?
A: 7 mm

Q: And the zone of inhibition at 250 µg/mL (Escherichia coli [1])?
A: 12 mm

Q: And the zone of inhibition at 250 µg/mL (Candida albicans [21])?
A: 8.5 mm

Q: And the zone of inhibition at 250 µg/mL (Candida albicans [22])?
A: 9 mm

Q: And the IC50 (Candida albicans [7])?
A: 121 µM

Q: With `O=C(C(=O)N1CCCCC1)c1cn(CCCCn2cc(C(=O)C(=O)N3CCCCC3)c3ccccc32)c2ccccc12` as the compound, how does the zone of inhibition at 150 µg/mL (Candida albicans [23]) read?
A: 6 mm

Q: What about the “diameter of the inhibition zone (DIZ)” value (Candida albicans [24]) of the same compound?
A: 6 mm

Q: And the zone of inhibition at 300 µg/mL (Escherichia coli [25])?
A: 10.5 mm

Q: And the zone of inhibition at 150 µg/mL (Candida albicans [26])?
A: 6 mm

Q: And the zone of inhibition at 150 µg/mL (Candida albicans [27])?
A: 6.5 mm

Q: With `O=C(C(=O)N1CCCC1)c1cn(CCCCn2cc(C(=O)C(=O)N3CCCC3)c3ccccc32)c2ccccc12` as the compound, how does the “diameter of the inhibition zone (DIZ)” value (Candida albicans [12]) read?
A: 8 mm

Q: What about the zone of inhibition at 375 µg/mL (Candida albicans [13]) of the same compound?
A: 7.5 mm

Q: What about the zone of inhibition at 375 µg/mL (Candida albicans [14]) of the same compound?
A: 8 mm

Q: And the “diameter of the inhibition zone (DIZ)” value (Candida albicans [15])?
A: 7.5 mm

Q: What about the zone of inhibition at 500 µg/mL (Escherichia coli [16]) of the same compound?
A: 10.5 mm

Q: What about the IC50 (Candida albicans [7]) of the same compound?
A: 78 µM

Q: And the “diameter of the inhibition zone (DIZ)” value (Candida albicans [17])?
A: 7.5 mm

— ChEMBL document CHEMBL1777792, “Synthesis and evaluation of indole-based new scaffolds for antimicrobial activities--identification of promising candidates” (Bioorg Med Chem Lett, 2011)
